Assay results taken from ChEMBL document CHEMBL2146421, “Synthesis and anticonvulsant activity of some new thiazolo[3,2-a][1,3]diazepine, benzo[d]thiazolo[5,2-a][12,6]diazepine and benzo[d]oxazolo[5,2-a][12,6]diazepine analogues” (Eur J Med Chem, 2011).

Legend:
[1] = Toxicity in Swiss albino mouse assessed as mortality at 0.375 mmol/kg, ip measured 7 to 11 mins before pentylenetetrazole challenge; format: organism-based; settings: in vivo, read-out: Activity
In short: (§1)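 Compounds given i.p. at 3.0, 1.5, 0.75 and 0.375 mmol/kg to 6 mice per compound. Deaths occurring before the PTZ injection were recorded. PTZ (83 mg/kg s.c.) followed 30 min after compound dosing.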

Mus musculus [2] = assay: Anticonvulsant activity in Swiss albino mouse assessed as protection against pentylenetetrazole-induced convulsion at 0.75 mmol/kg, ip treated after 30 mins of pentylenetetrazole measured for 30 mins; format: functional
Mus musculus [3] = assay: Neurotoxicity in Swiss albino mouse assessed as inability to climb up backwards in a glass tube within 30 seconds at 1.5 mmol/kg, ip measured after 15 and 25 mins by Chimney test; format: toxicity, organism-based; settings: in vivo
In short: (§2)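 Chimney test: 15 and 25 min after i.p. dosing (3.0, 1.5, 0.75, 0.375 mmol/kg), inability of mice to climb backwards up a glass tube 25 cm long, 3 cm inner diameter, within 30 s recorded as neurological deficit.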

Mus musculus [4] = assay: Hypnotic activity in Swiss albino mouse assessed as righting reflex at 1.5 mmol/kg, ip; format: ADME, organism-based; settings: in vivo
Mus musculus [5] = assay: Neurotoxicity in Swiss albino mouse assessed as effect on motor activity at 1.5 mmol/kg, ip after 30 mins; format: toxicity, organism-based; settings: in vivo, 0.5 h
In short: (§3)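 Motor activity measured with an activity meter at 0 and 30 min after i.p. dosing, zero time taken as 100%.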

Mus musculus [6] = assay: Neurotoxicity in Swiss albino mouse assessed as effect on motor activity at 0.375 mmol/kg, ip after 30 mins; format: toxicity, organism-based; settings: in vivo, 0.5 h; in short: as §3
Mus musculus [7] = assay: Hypnotic activity in Swiss albino mouse assessed as righting reflex at 0.75 mmol/kg, ip; format: ADME, organism-based; settings: in vivo
[8] = Toxicity in Swiss albino mouse assessed as mortality at 0.75 mmol/kg, ip measured 7 to 11 mins before pentylenetetrazole challenge; format: organism-based; settings: in vivo, read-out: Activity; in short: as §1
[9] = Toxicity in Swiss albino mouse assessed as mortality at 1.5 mmol/kg, ip measured 7 to 11 mins before pentylenetetrazole challenge; format: organism-based; settings: in vivo, read-out: Activity; in short: as §1
Mus musculus [10] = assay: Hypnotic activity in Swiss albino mouse assessed as righting reflex at 0.375 mmol/kg, ip; format: ADME, organism-based; settings: in vivo
Mus musculus [11] = assay: Neurotoxicity in Swiss albino mouse assessed as effect on motor activity at 0.75 mmol/kg, ip after 30 mins; format: toxicity, organism-based; settings: in vivo, 0.5 h; in short: as §3
Mus musculus [12] = assay: Anticonvulsant activity in Swiss albino mouse assessed as protection against pentylenetetrazole-induced convulsion at 1.5 mmol/kg, ip treated after 30 mins of pentylenetetrazole measured for 30 mins; format: functional
Mus musculus [13] = assay: Anticonvulsant activity in Swiss albino mouse assessed as protection against pentylenetetrazole-induced convulsion at 0.375 mmol/kg, ip treated after 30 mins of pentylenetetrazole measured for 30 mins; format: functional
Mus musculus [14] = assay: Neurotoxicity in Swiss albino mouse assessed as inability to climb up backwards in a glass tube within 30 seconds at 0.375 mmol/kg, ip measured after 15 and 25 mins by Chimney test; format: toxicity, organism-based; settings: in vivo; in short: as §2
Mus musculus [15] = assay: Neurotoxicity in Swiss albino mouse assessed as inability to climb up backwards in a glass tube within 30 seconds at 0.75 mmol/kg, ip measured after 15 and 25 mins by Chimney test; format: toxicity, organism-based; settings: in vivo; in short: as §2
Mus musculus [16] = assay: Anticonvulsant activity in Swiss albino mouse assessed as protection against maximal electroshock-induced convulsion at 3.0 mmol/kg, ip […]; format: functional
In short: (§4)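 Test agent given i.p. to mice; 30 min later electric shock applied through the ears, animals released immediately to observe maximal seizure; percentage protected recorded (10 animals per dose in dose-response runs).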

Mus musculus [17] = assay: Anticonvulsant activity in Swiss albino mouse assessed as protection against bicuculline-induced convulsion at 0.75 mmol/kg, ip […] measured for 30 mins; format: functional
In short: (§5)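 Mice (6 per compound) dosed i.p.; 30 min later given bicuculline 1 mg/kg s.c. (freshly dissolved in 1 ml warmed 0.1 N HCl, made up with 0.9% NaCl), then observed 30 min; percentage anticonvulsion (animals protected) calculated. Dose-response runs used 10 animals per dose.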

Mus musculus [18] = assay: Neurotoxicity in Swiss albino mouse assessed as effect on motor activity at 3 mmol/kg, ip after 30 mins; format: toxicity, organism-based; settings: in vivo, 0.5 h; in short: as §3
Mus musculus [19] = assay: Hypnotic activity in Swiss albino mouse assessed as righting reflex at 3 mmol/kg, ip; format: ADME, organism-based; settings: in vivo
Mus musculus [20] = assay: Anticonvulsant activity in Swiss albino mouse assessed as protection against maximal electroshock-induced convulsion at 0.75 mmol/kg, ip […]; format: functional; in short: as §4
Mus musculus [21] = assay: Anticonvulsant activity in Swiss albino mouse assessed as protection against bicuculline-induced convulsion at 3.0 mmol/kg, ip […] measured for 30 mins; format: functional; in short: as §5
[22] = Toxicity in Swiss albino mouse assessed as mortality at 3 mmol/kg, ip measured 7 to 11 mins before pentylenetetrazole challenge; format: organism-based; settings: in vivo, read-out: Activity; in short: as §1
Mus musculus [23] = assay: Anticonvulsant activity in Swiss albino mouse assessed as protection against maximal electroshock-induced convulsion at 0.37 mmol/kg, ip […]; format: functional
In short: (§6)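 Test compound given i.p. to mice; 30 min later, electric shock was applied through the ears while the mice were hand-restrained. The mice were then released to observe the maximal seizure. Each dose was tested in 10 animals and the percentage protected was recorded.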

Mus musculus [24] = assay: Anticonvulsant activity in Swiss albino mouse assessed as protection against pentylenetetrazole-induced convulsion at 3 mmol/kg, ip treated after 30 mins of pentylenetetrazole measured for 30 mins; format: functional
Mus musculus [25] = species on record: Mus musculus; assay: Protective index, ratio of TD50 for Swiss albino mouse to ED50 for anticonvulsant activity in Swiss albino mouse; format: functional
In short: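 TD50 (median sedative dose) divided by ED50 (median effective dose), from dose-response curves at 10 mice per dose; 95% confidence limits given.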

Mus musculus [26] = assay: Anticonvulsant activity in Swiss albino mouse assessed as protection against bicuculline-induced convulsion at 0.37 mmol/kg, ip […] measured for 30 mins; format: functional; in short: as §5
Mus musculus [27] = assay: Anticonvulsant activity in Swiss albino mouse assessed as protection against pentylenetetrazole-induced convulsion at 0.37 mmol/kg, ip treated 30 mins before pentylenetetrazole measured for 30 mins
Mus musculus [28] = assay: Neurotoxicity in Swiss albino mouse assessed as inability to climb up backwards in a glass tube within 30 seconds at 0.37 mmol/kg, ip measured after 15 and 25 mins by Chimney test; format: toxicity, organism-based; settings: in vivo; in short: as §2
[29] = Toxicity in Swiss albino mouse by Spearman-Karber method; format: organism-based; settings: in vivo
In short: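 LD50 in mice was determined by the Spearman–Karber method, with doses chosen at equal logarithmic intervals. 95% confidence limits were reported.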

[30] = Toxicity in ip dosed Swiss albino mouse assessed as sedative effect; format: organism-based; settings: in vivo
Mus musculus [31] = assay: Anticonvulsant activity in Swiss albino mouse assessed as protection against picrotoxin-induced convulsion at 1.5 mmol/kg, ip […] measured for 30 mins; format: functional
In short: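 Test compound given i.p.; 30 min later, picrotoxin 3.15 mg/kg s.c. was injected. Picrotoxin was freshly dissolved in 1 ml warmed 0.1 N HCl and made up with 0.9% NaCl. Each dose was tested in 10 animals and the percentage of mice protected from clonic convulsions was recorded.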

Mus musculus [32] = assay: Anticonvulsant activity in ip dosed Swiss albino mouse assessed as protection against maximal electroshock-induced convulsion; format: functional; in short: as §4
Mus musculus [33] = assay: Anticonvulsant activity in Swiss albino mouse assessed as protection against bicuculline-induced convulsion at 1.5 mmol/kg, ip […] measured for 30 mins; format: functional; in short: as §5
Mus musculus [34] = assay: Anticonvulsant activity in Swiss albino mouse assessed as protection against maximal electroshock-induced convulsion at 1.5 mmol/kg, ip […]; format: functional; in short: as §6
Mus musculus [35] = assay: Neurotoxicity in Swiss albino mouse assessed as inability to climb up backwards in a glass tube within 30 seconds at 3 mmol/kg, ip measured after 15 and 25 mins by Chimney test; format: toxicity, organism-based; settings: in vivo; in short: as §2
[36] = Therapeutic index, ratio of LD50 for Swiss albino mouse to ED50 for anticonvulsant activity in Swiss albino mouse; format: organism-based; settings: in vivo, read-out: Ratio LD50/ED50
In short: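 TI was calculated as LD50/ED50. ED50 came from dose-response curves in 10 mice per dose. LD50 was determined by the Spearman–Karber method, with doses at equal logarithmic intervals.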

Structure (SMILES): S=C1CCCN2C=CSC2=N1
- mortality [1]: 0%
- Activity (Mus musculus [2]): 0%
- Activity (Mus musculus [3]): 100%
- Activity (Mus musculus [4]): 0%
- Activity (Mus musculus [5]): 11%
- Activity (Mus musculus [6]): 30%
- Activity (Mus musculus [7]): 0%
- mortality [8]: 10%
- mortality [9]: 50%
- Activity (Mus musculus [10]): 0%
- Activity (Mus musculus [11]): 26%
- Activity (Mus musculus [12]): 0%
- Activity (Mus musculus [13]): 0%
- Activity (Mus musculus [14]): 10%
- Activity (Mus musculus [15]): 30%

Structure (SMILES): O=C1CCCN2C(=N1)Sc1ccccc12
- Activity (Mus musculus [2]): 0%
- Activity (Mus musculus [3]): 0%
- Activity (Mus musculus [4]): 0%
- Activity (Mus musculus [5]): 0%
- mortality [9]: 0%
- Activity (Mus musculus [12]): 70%
- Activity (Mus musculus [13]): 0%

Structure (SMILES): O=C1CCCN2C(=N1)Sc1cc(Cl)ccc12
- Activity (Mus musculus [16]): 33%
- Activity (Mus musculus [17]): 10%
- Activity (Mus musculus [18]): 67%
- Activity (Mus musculus [19]): 20%
- Activity (Mus musculus [2]): 25%
- Activity (Mus musculus [3]): 25%
- Activity (Mus musculus [20]): 0%
- Activity (Mus musculus [21]): 100%
- mortality [22]: 0%
- Activity (Mus musculus [23]): 0%
- Activity (Mus musculus [4]): 0%
- Activity (Mus musculus [24]): 100%
- Activity (Mus musculus [5]): 33%
- Ratio TD50/ED50 (Mus musculus [25]): 1.09
- Activity (Mus musculus [7]): 0%
- mortality [8]: 0%
- mortality [9]: 0%
- Activity (Mus musculus [26]): 10%
- Activity (Mus musculus [11]): 20%
- Activity (Mus musculus [27]): 0%
- Activity (Mus musculus [28]): 0%
- Activity (Mus musculus [12]): 50%
- LD50 [29]: 617 mg/kg
- TD50 [30]: 417 mg/kg
- Activity (Mus musculus [31]): 20%
- ED50 (Mus musculus [32]): 380 mg/kg
- Activity (Mus musculus [33]): 66%
- Activity (Mus musculus [34]): 0%
- Activity (Mus musculus [35]): 100%
- selectivity ratio [36]: 1.62
- Activity (Mus musculus [15]): 0%

Structure (SMILES): O=C1CCCN2C=C(Br)SC2=N1
- mortality [1]: 0%
- Activity (Mus musculus [2]): 0%
- Activity (Mus musculus [3]): 80%
- Activity (Mus musculus [4]): 30%
- Activity (Mus musculus [5]): 12%
- Activity (Mus musculus [6]): 15%
- Activity (Mus musculus [7]): 0%
- mortality [8]: 0%
- mortality [9]: 0%
- Activity (Mus musculus [10]): 0%
- Activity (Mus musculus [11]): 13%
- Activity (Mus musculus [12]): 30%
- Activity (Mus musculus [13]): 0%
- Activity (Mus musculus [14]): 10%
- Activity (Mus musculus [15]): 40%
